Source: PubChem BioAssay
SKN-1 inh: inhibitors of C. elegans SKN-1. C. elegans VP596 Pgst-4::GFP/RFP ratio, acrylamide-induced, 24 h. inhibition, % at 21.8 µM. 360,000 tested, 0.49% active;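 active = interference check ratio from 0.5 to 1.5 plus GFP to RFP signal ratio inhibition reaching or exceeding a fixed threshold, cut at about 30% in these data, passing the limit was not always enough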
Rce1 inhib: blocks yeast Ras-converting enzyme | Q03530 | yeast membranes, quenched prenylated peptide cleavage fluorescence | calls only | 290,000 tested, 0.27% active | AID 2563;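 active = fall in fluorescence gain of 50% or more versus controls, with final raw signal at or below 3038400; inconclusive = same 50% fall but final raw signal above 3038400; inactive = fall in fluorescence gain under 50%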;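 also: plate controls were neutral control wells for no effect and wells lacking membranes for full effect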
Target sequence (Q03530 whole entry, looked up): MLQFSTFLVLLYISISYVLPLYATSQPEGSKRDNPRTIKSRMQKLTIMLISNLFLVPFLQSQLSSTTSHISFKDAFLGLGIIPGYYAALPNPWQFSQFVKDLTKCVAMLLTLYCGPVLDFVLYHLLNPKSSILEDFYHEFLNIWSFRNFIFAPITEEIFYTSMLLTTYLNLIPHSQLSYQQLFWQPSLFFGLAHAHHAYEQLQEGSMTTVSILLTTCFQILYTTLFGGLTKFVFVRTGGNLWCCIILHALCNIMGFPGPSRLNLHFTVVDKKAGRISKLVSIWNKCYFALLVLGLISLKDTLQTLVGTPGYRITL
Rin1 Abl inh: blocks binding of human Rin1 to Abl | inhibition, % at 7.35 µM | AID 588664 | 360,000 tested, 0.4% active | P00519+Q13671 | TR-FRET Rin1/Abl binding, biochemical; in the data active = inhibition above about 5%, passing the limit was not always enough
T cell HTS: T cell immune modulation candidate; response (vesicle binding), % at 7 µM; 2C CD8+ T cell-vesicle binding, flow cytometry; active compounds read low; 330,000 tested, 0.068% active;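 active = response, share of CD8 T cells binding vesicles, and their 90th percentile fluorescence all below set limits, cut at about 80% in these data, passing the limit was not always enough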;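 also: values below 100% mean blocked vesicle binding to the CD8+ T cells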
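Also added: QL9-peptide-loaded Drosophila micro-vesicles bearing Ld, ICAM-1 and B7-1; Test system: purified 2C TCR transgenic mouse naive CD8+ T cells; Measured by: cytometric PE anti-B7-1 and Alexa647 anti-CD8 signals after 1% paraformaldehyde fixation; Timing: binding step 1.5 h, 37 °C, antibody labelling 20 min, ice.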
GRK2 inh: inhibitors of human GRK2 displacing RNA aptamer; bead flow cytometry, FAM-aptamer displacement from GRK2; inhibition of aptamer binding, % at 10 µM; 330,000 tested, 0.59% active; AID 488847;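 active = inhibition of aptamer binding above 40%, roughly 3 SD of noise, on plates passing a quality check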;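 also: median bead fluorescence of bound FAM aptamer so fluorescent compounds give negative values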
Myeloid diff 2: promotes myeloid progenitor differentiation. ER-HoxA9 myeloid progenitors, lysozyme-GFP differentiation, flow cytometry. calls only at 10 µM. 360,000 tested, 1% active. AID 624256;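 active = normalized GFP-positive differentiation at or above the plate's own cutoff, the solvent-only control mean plus 3 SD; inconclusive = no clear call, values can overlap the other calls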;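 also: cells exposed to compound for four days before flow analysis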
* = called active by the depositor; i = inactive; u = inconclusive; x = no result given; + = active, no number. A selection: hits, their analogues and other compounds. The true share with any hit is near 2.6%.

SMILES | SKN-1 inh | Rce1 inhib | Rin1 Abl inh | T cell HTS | GRK2 inh | Myeloid diff 2
Cn1c(SCC(=O)NC2CCS(=O)(=O)C2)nnc1-c1ccco1 (centres undefined) | 18 | x | 2 | 494 | 0 | i
O=C(Nc1cccc2ncccc12)c1cccnc1 | 4 | + | 0 | 399 | 2 | i
Cc1ccc(C(=O)N/C(=C/c2ccco2)C(=O)Nc2cccc(C(=O)O)c2)cc1 | x | + | x | 389 | 1 | x
COc1ccccc1N(C)S(=O)(=O)c1ccc(C(=O)N(C)Cc2ccc(Cl)s2)cc1 | 22 | x | 2 | 493 | 0 | i
Cc1c(C(=O)NCCC2=CCCCC2)oc2ccc(S(=O)(=O)N3CCOCC3)cc12 | 37* | x | -3 | 296 | 0 | i
CCOC(=O)C1(CCOc2ccccc2)CCN(CC=C(C)C)CC1 | -18 | i | 0 | 195 | 13 | +
Cc1cccc(NCCNc2cccc(C)c2)c1 | 5 | i | -1 | 282 | 0 | i
CCOC(=O)C1CC(C)=C(C)CC1C(=O)O (centres undefined) | 15 | i | 3 | 88 | 0 | i
CC(C)C(=O)NNC(=O)CSc1ncnc2c1cnn2-c1ccccc1Cl | -8 | i | 1 | 543 | 0 | i
CC(C)OC(=O)c1cc(C(=O)c2cc(F)ccc2O)coc1=N | -8 | i | 0 | 465 | 0 | +
OC(CNCCC1C=Nc2ccccc21)Cn1c2ccc(Cl)cc2c2cc(Cl)ccc21 (centres undefined) | 0 | + | 1 | 927 | 0 | u
COc1cccc(OCCNC(=O)c2cccc(OC)c2)c1 | 5 | i | -4 | 122 | 1 | i
COc1cccc(C(=O)NCC(=O)N2CCC3(CC2)NCCc2[nH]cnc23)c1 | 36* | i | 2 | 363 | 0 | i
COC(=O)Cn1c(C)c(/C=C/c2cc[n+](C)cc2)c2ccccc21 | -12 | i | -84 | 153 | 0 | +
COc1ccc(C(=O)Oc2cc(C)[nH]c(=O)c2[N+](=O)[O-])c(OC)c1 | 8 | i | 2 | 644 | 15 | i
C[C@@H](c1ccccc1)N1C[C@H](COCc2ccccc2)Oc2cc(N3CCC[C@@H]3CO)ccc2S1(=O)=O | 1 | x | x | x | x | i
O=C(NCCN1C(=O)C2C3C=CC(C3)C2C1=O)Nc1ccccc1O (centres undefined) | 38* | i | -5 | 252 | 1 | i
COC(=O)C1=C(C)N(Cc2ccccc2)C(=NCCc2cccnc2)N[C@H]1c1ccc(Br)cc1 | 21 | x | 0 | 721 | 0 | +
CCCS(=O)(=O)c1nc(S(=O)(=O)c2ccc(C)cc2)c(N2CCN(CC)CC2)s1 | 4 | i | 2 | 252 | 2 | i
CC(C)CCNC(=O)C1CCCN(S(=O)(=O)c2ccc(-n3cnnn3)cc2)C1 (centres undefined) | 3 | i | 2 | 149 | 0 | i
O=C(NC(=S)Nc1ccccc1O)c1ccc(Cl)cc1Cl | 7 | x | -3 | 249 | 4 | i
Cc1cccc(-c2nc(C#N)c(N3CCC(C)CC3)o2)c1 | -6 | i | 2 | 167 | 0 | i
Cc1cccc(-n2c(=O)c3c4c(sc3n3c(=S)[nH]nc23)CCC4)c1 | -5 | x | -2 | x | x | i
Cn1ccsc1=NC(=O)c1ccc([N+](=O)[O-])o1 | 7 | i | -4 | 316 | 22 | +
Cc1oc(-c2ccc(Cl)cc2)nc1CS(=O)CC(=O)NCc1ccco1 (centres undefined) | 0 | + | 0 | 223 | 0 | i
SMILES | SKN-1 inh | Rce1 inhib | Rin1 Abl inh | T cell HTS | GRK2 inh | Myeloid diff 2
C=CC[C@@H](CC(=O)N[C@H](CO)Cc1ccccc1)C(=O)N[C@H](COC(=O)[C@H](CC=C)CC(=O)OC(C)(C)C)Cc1c[nH]c2ccccc12 | 11 | x | -3 | x | x | i
CC(=O)Nc1cccc(N/C=C(\C=O)c2nc3ccccc3o2)c1 | -5 | i | -4 | 124 | 0 | +
CCc1ccc(NC(=O)c2cc(-c3ccco3)on2)cc1 | 45* | i | 2 | 238 | 0 | i
COc1ccc(OC)c(S(=O)(=O)N2CCC(c3nc4ccccc4[nH]3)CC2)c1 | -10 | i | 2 | 210 | 1 | i
O=C(CSc1nc(-c2ccco2)cc(C(F)(F)F)n1)NC1CCCCCCC1 | 37* | i | 0 | 323 | 0 | i
Cc1ccc2c(CC(=O)NCc3ccco3)coc2c1C | -20 | i | 1 | 234 | 1 | +
N#Cc1ccccc1CN1C(=O)S/C(=C/c2cccn2-c2ccc(C(=O)O)cc2)C1=O | 1 | i | -1 | 501 | 26 | i
O=C(NNC(=O)c1cc(Br)ccc1Cl)c1csc(N2CCOCC2)n1 | 20 | i | 3 | 0 | 0 | i
c1ccc2c(-c3nnc(SCc4cn5ccccc5n4)o3)c[nH]c2c1 | 25 | i | 1 | 148 | 0 | i
Clc1ccc(-c2nnc(-c3ccccc3)o2)c(Cl)c1 | 69* | i | -3 | 113 | 1 | i
Clc1cccc(OCc2nc(-c3ccncc3)no2)c1 | 48* | i | 4 | 273 | 4 | i
COc1ccccc1NS(=O)(=O)c1cccc(C(=O)NCC(C)(C)N2CCOCC2)c1 | 6 | i | 2 | 73 | 7 | i
Cc1c(NC(=O)COC(=O)CCc2c[nH]c3ccccc23)c(=O)n(-c2ccccc2)n1C | -4 | i | 5 | 252 | 0 | i
Cc1cc(Cl)c(C(=O)Nc2cccc(C(F)(F)F)c2)c(C)n1 | -12 | i | 0 | 286 | 0 | i
CC(=O)c1ccc(OCC(O)CN(C)CCOc2ccc(Br)cc2)cc1 (centres undefined) | -5 | i | 1 | 419 | 0 | +
Clc1ccc(-c2cc(-c3nnc4n3CCCCC4)c3ccccc3n2)cc1 | 15 | i | -5 | 156 | 13 | +
COc1ccc(C(C(=O)NC(C)(C)C)N(CCC(C)C)C(=O)CCC(=O)Nc2cc(C)on2)cc1 (centres undefined) | -23 | i | 0 | 294 | 0 | +
CC(C)[C@H](NC(=O)c1ccccc1Cl)C(=O)OCC(=O)NCc1ccc2c(c1)OCO2 | 4 | x | 2 | 572 | 42* | i
CCc1ccc2[nH]c3nc(N/N=C/c4ccc(O)cc4O)nnc3c2c1 | 5 | i | -2 | 190 | 3 | i
CCOC(=O)N1CCC(NC(=O)CC2C(=O)NCCN2Cc2ccccc2F)CC1 (centres undefined) | -8 | i | 4 | 559 | 6 | i
O=C(O)CCC(=O)OC1CC2CCC1C2 (centres undefined) | 12 | i | 4 | 202 | 0 | i
O=S(=O)(c1ccccc1)c1nnn2c1nc(NC1CCN(Cc3ccccc3)CC1)c1ccccc12 | 9 | i | -3 | 872 | 0 | +
Cn1cccc1/C=C1\SC(=S)N(CC(=O)O)C1=O | 1 | x | -5 | 508 | 1 | i
